The source made the active and inactive calls.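 Rule for the calls, unless noted: active = viability at or under a set limit in both replicates, limit being median viability minus 3 SD (cut at about 48% in these data, passing the limit was not always enough); inconclusive = at or under the limit in just one replicate; inactive = at or above the limit in both replicates.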

For 18 compounds, viability, differential viability (reversal) and inhibition results are on record in PubChem BioAssay.

Experiment [1] is described as follows: reduced viability of SK-BR-3 breast cancer cells – cell-based, 24 h, human, pilot screen (AID 572;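 active = viability at or below 10% of carrier control in both of two separate runs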;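 note: compound exposure lasted between 18 and 24 h rather than exactly 24 h; 100% = carrier-treated control wells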). As to conditions: SK-BR-3 viability, CellTiter-Glo luminescence, at 10 µM, stronger effect = lower value.
Experiment [2] can be described thus: HUVEC growth inhibition – cell-based, human, primary screen (AID 575;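 active = viability at or below 30% in both replicate assays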;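 note: 100% = median of untreated cell wells with 0.1% DMSO on each plate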). As to conditions: HUVEC proliferation, CellTiter-Glo luminescence, 72 h; at 10 µM; stronger effect = lower value. The essentials: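 Assay system: primary human umbilical vein endothelial cells / Buffer or medium: endothelial basal medium with 2% FBS plus growth supplements / Compound dosing: one dose, 10 µM final, 0.1% DMSO / Timing: 72 h treatment at 37 °C / Signal: CTG luminescence / Benchmarks: 32 DMSO-only cell-control wells (high), 32 MePR drug-control wells (low) per plate / Plate: collagen-coated 384-well format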
In general terms: Cellular ATP, detected with luciferase, serves as a proxy for viable cell number.

Experiment [3] can be described thus: H69AR cell proliferation blockers – human, duplicate replicates, primary screen (AID 580).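 Note: 100% = mean luminescence of untreated wells and 0% = no signal.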 As to conditions: H69AR lung tumor cells viability, ATP luminescence, 72 h; at 10 µM; stronger effect = lower value.
Experiment [4] in a line: MRP1 drug-resistance reversers in H69AR cells – cell-based, doxorubicin co-treatment, pilot screen (AID 601;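 active = viability loss from added drug above about 55%, and viability with drug at most 40%, in both replicates, limit read from the data, passing the limit was not always enough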). To be noted: CellTiter-Glo, 72 h, at 10 µM; for differential viability (reversal): stronger effect = higher value.
Experiment [5] can be described thus: yeast transport mutant growth inhibition pilot in 384-well plates, post-Golgi transport modulator project (AID 636; in the data active = inhibition above about 31%). As to conditions: absorbance 615 nm, about 18 h, stronger effect = higher value.
Experiment [6] in a line: growth suppression of yeast trafficking mutant, preliminary HTS, modulators of trafficking downstream of Golgi apparatus project, 1536-format plate, OD 615 nm (AID 637; in the data active = inhibition above about 30%). To be noted: yeast transport mutant growth, absorbance 615 nm, 18 h; stronger effect = higher value.
The mark [7] stands for this setting: H69AR cells + 2 uM doxorubicin, measured here: viability with 2 uM doxorubicin, stronger effect = lower value.
The mark [8] stands for this setting: H69AR cells, compound alone cytotoxicity.

For the compound `O=C(O)c1cccc(COCC(F)(F)C(F)F)c1`, the viability was 90% (inactive) in experiment [1]; 88.2% (inactive) in experiment [2]; 102% (inactive) in experiment [3]; 95.9% in experiment [4] (setting [7]); 102% in experiment [4] (setting [8]). For the same compound, in experiment [4] (H69AR cells + 2 uM doxorubicin), the differential viability (reversal) was 6.01% (inactive). Further, the inhibition in experiment [5] was -0.41% (inactive); in experiment [6], -3.87% (inactive).

As to `CCOC(=O)c1[nH]c(CSc2nnc(-c3ccncc3)n2CCOC)c(C(=O)OCC)c1C`, the viability was 94% (inactive) in experiment [1]; 96.7% (inactive) in experiment [2]; 94.8% (inactive) in experiment [3]; 90.6% in experiment [4] (setting [7]); 94.8% in experiment [4] (setting [8]). In addition, the differential viability (reversal) in experiment [4] (H69AR cells + 2 uM doxorubicin) was 4.23% (inactive). Further, the values for the inhibition in experiment [5] and in experiment [6] were -5.19% (inactive) and 1.31% (inactive), respectively.

Regarding `CCCCn1c(=O)[nH]c(=O)c2c1nc(COc1ccc(C#N)cc1)n2CCC`, the viability in experiment [1] is 106% (inactive); in experiment [2], 83.1% (inactive); in experiment [3], 88% (inactive); in experiment [4] (setting [7]), 76.7%; in experiment [4] (setting [8]) it was 88%. In addition, the differential viability (reversal) in experiment [4] (H69AR cells + 2 uM doxorubicin) was 11.3% (inactive). Also, the inhibition was -1.04% (inactive) in experiment [5] and -2.46% (inactive) in experiment [6].

With `Cc1cccc(C)c1-n1nnnc1SCSc1nnnn1-c1c(C)cccc1C`, the viability in experiment [1] was 92% (inactive); in experiment [2], 66.8% (inactive); in experiment [3], 72.1% (inactive); in experiment [4] (setting [7]) it was 73.3%; in experiment [4] (setting [8]), 72.1%. The differential viability (reversal) in experiment [4] (H69AR cells + 2 uM doxorubicin) was -1.23% (inactive). Further, the inhibition was -7.81% (inactive) in experiment [5] and -0.73% (inactive) in experiment [6].

On to `COc1ccc(-c2noc(CCN3C(=O)c4ccccc4C3=O)n2)cc1OC`, for which the viability in experiment [1] is 140% (inactive); in experiment [2], 105% (inactive); in experiment [3], 93.9% (inactive); in experiment [4] (setting [7]), 76.1%; in experiment [4] (setting [8]) it was 93.9%. For the same compound, in experiment [4] (H69AR cells + 2 uM doxorubicin), the differential viability (reversal) is 17.8% (inactive). In addition, the inhibition in experiment [5] is -4.03% (inactive); in experiment [6], -1.15% (inactive).

On to `O=C1C(Cl)=C(NCC2CCCO2)C(=O)N1CCc1ccccc1` (centres undefined), for which the viability in experiment [1] is 75% (inactive); in experiment [2], 111% (inactive); in experiment [3], 87.4% (inactive); in experiment [4] (setting [7]) it was 79%; in experiment [4] (setting [8]), 87.4%. Moreover, in experiment [4] (H69AR cells + 2 uM doxorubicin), the differential viability (reversal) was 8.39% (inactive). In addition, the inhibition in experiment [5] is -0.82% (inactive); in experiment [6], -4.03% (inactive).

`O=C(O)C1C2C=CC(C3CC23)C1C(=O)NCCc1ccccc1` (centres undefined): the viability was 101% (inactive) in experiment [1]; 89.7% (inactive) in experiment [2]; 98% (inactive) in experiment [3]; 91.7% in experiment [4] (setting [7]); 98% in experiment [4] (setting [8]). The differential viability (reversal) in experiment [4] (H69AR cells + 2 uM doxorubicin) was 6.28% (inactive). Moreover, the inhibition in experiment [5] was -5.81% (inactive); in experiment [6], -3.93% (inactive).

As to `Cc1cc(Cl)ccc1OCC(=O)Nn1c(C)ccc1C`, the viability is 68% (inactive) in experiment [1]; 101% (inactive) in experiment [2]; 94% (inactive) in experiment [3]; 82.9% in experiment [4] (setting [7]); 94% in experiment [4] (setting [8]). Further, in experiment [4] (H69AR cells + 2 uM doxorubicin), the differential viability (reversal) is 11.1% (inactive). Besides, the inhibition in experiment [5] was -1.37% (inactive); in experiment [6], -4.68% (inactive).

In the case of `COc1ccccc1-n1nnnc1SCc1cc2c(cc1Br)OCO2`, the viability is 65% (inactive) in experiment [1]; 86.1% (inactive) in experiment [2]; 72.2% (inactive) in experiment [3]; 77.2% in experiment [4] (setting [7]); 72.2% in experiment [4] (setting [8]). Also, the differential viability (reversal) in experiment [4] (H69AR cells + 2 uM doxorubicin) is -4.98% (inactive). The inhibition in experiment [5] was -6.16% (inactive); in experiment [6], 4.18% (inactive).

In the case of `COCCN(Cc1cc2cccc(C)c2[nH]c1=O)C(=O)c1ccccc1`, the viability is 95% (inactive) in experiment [1]; 118% (inactive) in experiment [2]; 102% (inactive) in experiment [3]; 94.1% in experiment [4] (setting [7]); 102% in experiment [4] (setting [8]). Further, the differential viability (reversal) in experiment [4] (H69AR cells + 2 uM doxorubicin) is 7.6% (inactive). For the same compound, the inhibition is -0.95% (inactive) in experiment [5] and 1.09% (inactive) in experiment [6].

Turning to `Cc1cc(C(=O)NCc2cccnc2)no1`, the viability in experiment [1] was 77% (inactive); in experiment [2], 108% (inactive); in experiment [3], 99.2% (inactive); in experiment [4] (setting [7]), 93%; in experiment [4] (setting [8]), 99.2%. Moreover, in experiment [4] (H69AR cells + 2 uM doxorubicin), the differential viability (reversal) is 6.27% (inactive). Further, the values for the inhibition in experiment [5] and in experiment [6] were -4.52% (inactive) and 1.61% (inactive), respectively.

`c1ccc(-c2cnc(CSc3ncnc4sccc34)o2)cc1`: the viability in experiment [1] is 94% (inactive); in experiment [2], 90.7% (inactive); in experiment [3], 96.9% (inactive); in experiment [4] (setting [7]) it was 82.2%; in experiment [4] (setting [8]) it was 96.9%. Besides, in experiment [4] (H69AR cells + 2 uM doxorubicin), the differential viability (reversal) was 14.7% (inactive). Besides, the inhibition in experiment [5] is -5.68% (inactive); in experiment [6] it was -5.82% (inactive).

Consider `CCC(=O)c1ccc(O)cc1`, for which the viability in experiment [1] is 96% (inactive); in experiment [2] it was 97% (inactive); in experiment [3], 97.1% (inactive); in experiment [4] (setting [7]), 101%; in experiment [4] (setting [8]), 97.1%. Also, the differential viability (reversal) in experiment [4] (H69AR cells + 2 uM doxorubicin) was -3.6% (inactive). The inhibition in experiment [5] is -0.13% (inactive); in experiment [6] it was 3.33% (inactive).

Consider `O=C(CN1C(=O)NC2(CCCCC2)C1=O)Nc1ccc(S(=O)(=O)N2CCOCC2)cc1`, for which the viability in experiment [1] is 124% (inactive); in experiment [2], 98.3% (inactive); in experiment [3], 96.3% (inactive); in experiment [4] (setting [7]) it was 82.7%; in experiment [4] (setting [8]), 96.3%. For the same compound, the differential viability (reversal) in experiment [4] (H69AR cells + 2 uM doxorubicin) is 13.6% (inactive). Further, the figures for the inhibition in experiment [5] and in experiment [6] were -3.38% (inactive) and 3.77% (inactive), respectively.

Consider `CC(=O)OCC[N+](C)(C)C`, for which the viability in experiment [1] was 102% (inactive); in experiment [2], 96.7% (inactive); in experiment [3] it was 92.5% (inactive); in experiment [4] (setting [7]) it was 101%; in experiment [4] (setting [8]), 92.5%. Further, the differential viability (reversal) in experiment [4] (H69AR cells + 2 uM doxorubicin) was -8.23% (inactive). The inhibition in experiment [5] is 1.95% (inactive); in experiment [6], -2.5% (inactive).

As for `CC1=C(C(=O)Nc2ccccc2C)C2(CCCC2)C(C(N)=O)C(=O)N1` (centres undefined), the viability is 114% (inactive) in experiment [1]; 81.7% (inactive) in experiment [2]; 90% (inactive) in experiment [3]; 88.4% in experiment [4] (setting [7]); 90% in experiment [4] (setting [8]). Moreover, the differential viability (reversal) in experiment [4] (H69AR cells + 2 uM doxorubicin) is 1.6% (inactive). In addition, the inhibition was 0.96% (inactive) in experiment [5] and 0% (inactive) in experiment [6].

As for `CC1CCN(S(=O)(=O)c2ccc(Br)s2)CC1`, the viability was 98% (inactive) in experiment [1]; 91.1% (inactive) in experiment [2]; 87.5% (inactive) in experiment [3]; 81.1% in experiment [4] (setting [7]); 87.5% in experiment [4] (setting [8]). The differential viability (reversal) in experiment [4] (H69AR cells + 2 uM doxorubicin) was 6.46% (inactive). Besides, the inhibition is -2.6% (inactive) in experiment [5] and -1.8% (inactive) in experiment [6].

`CC1(C)CC(=O)C=C(NC2CCS(=O)(=O)C2)C1` (centres undefined): the viability in experiment [1] is 97% (inactive); in experiment [2], 107% (inactive); in experiment [3] it was 91.3% (inactive); in experiment [4] (setting [7]), 92.2%; in experiment [4] (setting [8]) it was 91.3%. Besides, in experiment [4] (H69AR cells + 2 uM doxorubicin), the differential viability (reversal) was -0.825% (inactive). Besides, the inhibition in experiment [5] was 0% (inactive); in experiment [6], 6.89% (inactive).

In general, viability refers to a read-out of living cells in per cent, often relative to untreated cells. One may read the inhibition as the relative decrease from the control value, in per cent.
